ChEMBL document CHEMBL1134536, “Nonpeptidic, monocharged, cell permeable ligands for the p56lck SH2 domain” (J Med Chem, 2001)

Tests used:
Jurkat [1] = assay: Inhibition of Ca+2 influx in jurkat T cells; assay type: functional, cell-based; details: Homo sapiens
Summary of the method: (§1)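 Jurkat cells loaded with 2 μM Fluo-3 AM plus Pluronic F127 for 1 h at room temperature, washed, resuspended in HBSS with 10 mM HEPES pH 7.5. 4 × 10^6 cells per cuvette equilibrated to 37 °C; compound added 80 s before TCR cross-linking with 2 μg mouse anti-human CD3. Cytoplasmic calcium followed by fluorescence over time; EC50 from percent of control fluorescence at six doses.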

[2] = molecular target: Tyrosine-protein kinase Lck (Homo sapiens, UniProt P06239); assay: Binding affinity for p56lck SH2 domain site
Homo sapiens = species: Homo sapiens; assay: Percent permeated in 3 hours in Caco-2 model; assay type: ADME, organism-based; details: caco-2, 3 h
Summary of the method: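 Caco-2 monolayers on collagen-coated polycarbonate filters, grown up to 25 days (passages 23–50). Cells equilibrated in HBSS pH 7.4 for 30 min at 37 °C. Drug applied apically at 0.01–0.1 mM final in HBSS at 37 °C, 5% CO2. Basolateral samples taken at intervals; cumulative amount plotted against time. Mannitol used to check monolayer integrity; mass balance >90%; at least triplicates.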

[3] = Inhibition of proliferation of CD4+T cells; assay type: functional, cell-based; details: Homo sapiens, CD4+ T cell
Summary of the method: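 Human CD4+ T cells, 5 × 10^4/well, preincubated with compound for 1 h at 37 °C. Stimulated with anti-CD3, anti-CD28 and anti-mouse IgG beads. Pulsed 48 h after activation with 0.5 μCi/well [3H]-thymidine, incubated a further 18 h at 37 °C, harvested, and incorporated radioactivity counted.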

[4] = Inhibition of IL-2 production from CD4+T cells; assay type: functional, cell-based; details: Homo sapiens, CD4+ T cell
Summary of the method: (§2)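 Purified human CD4+ T cells (5 × 10^4/well) in RPMI 1640 with 1% FBS. Compound diluted from DMSO stock, preincubated 1 h at 37 °C. Cells activated with 0.12 ng/well anti-CD3, 100 ng/well anti-CD28 and anti-mouse IgG magnetic beads, then incubated overnight at 37 °C, 5% CO2. Secreted IL-2 in supernatant measured by ELISA.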

Jurkat [5] = assay: Percent Inhibition of Ca+2 influx in jurkat T cells at 50 uM concentration; assay type: functional; details: Homo sapiens; summary of the method: as §1
Jurkat [6] = assay: Percent inhibition of Ca+2 influx in jurkat T cells at 50 uM concentration; assay type: functional; details: Homo sapiens; summary of the method: as §1
[7] = Inhibition of IL-2 production in CD4+T cells; assay type: functional, cell-based; details: Homo sapiens, CD4+ T cell; summary of the method: as §2

Chain of Tyrosine-protein kinase Lck (P06239 whole entry, the tested form may be a part): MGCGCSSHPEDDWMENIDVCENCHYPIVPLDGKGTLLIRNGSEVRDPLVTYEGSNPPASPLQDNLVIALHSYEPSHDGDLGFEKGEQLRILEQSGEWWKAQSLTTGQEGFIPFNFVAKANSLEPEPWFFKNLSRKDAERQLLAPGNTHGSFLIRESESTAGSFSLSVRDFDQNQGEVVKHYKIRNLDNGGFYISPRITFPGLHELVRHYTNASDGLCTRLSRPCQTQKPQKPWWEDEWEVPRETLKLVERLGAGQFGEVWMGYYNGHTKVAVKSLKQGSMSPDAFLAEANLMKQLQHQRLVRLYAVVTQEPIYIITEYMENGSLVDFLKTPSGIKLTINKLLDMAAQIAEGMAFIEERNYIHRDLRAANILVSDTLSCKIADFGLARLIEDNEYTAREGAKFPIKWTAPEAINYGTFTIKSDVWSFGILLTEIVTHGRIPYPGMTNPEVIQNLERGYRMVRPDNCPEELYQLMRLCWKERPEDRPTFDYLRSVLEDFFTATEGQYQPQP

EC50 (Jurkat [1]) [µM]	Kd [2] [µM]	Permeated (Homo sapiens) [%]	EC50 [4] [µM]	EC50 [7] [µM]	SMILES	EC50 [3] [µM]	inhibition at 50 µM (Jurkat [5]) [%]	inhibition at 50 µM (Jurkat [6]) [%]
51	1.2	0.4			COc1ccc(Cn2ccc(C)c(NC(=O)C(Cc3ccc(C(C)(C)C(=O)O)cc3)NC(=O)Cc3cccc4ccccc34)c2=O)cc1 (racemic)			
	23	1.3			COc1ccc(Cn2cccc(NC(=O)C(Cc3ccc(CC(=O)O)cc3)NC(=O)Cc3cccc4ccccc34)c2=O)cc1 (centres undefined)			
> 100	1.3	0.3			COc1ccc(Cn2ccc(C)c(NC(=O)C(Cc3ccc(CC(=O)O)cc3)NC(=O)Cc3cccc4ccccc34)c2=O)cc1 (centres undefined)			

More lines, now with the values behind:

SMILES	EC50 (Jurkat [1]) [µM]	Kd [2] [µM]	Permeated (Homo sapiens) [%]	EC50 [4] [µM]	EC50 [7] [µM]	EC50 [3] [µM]	inhibition at 50 µM (Jurkat [5]) [%]	inhibition at 50 µM (Jurkat [6]) [%]
COc1ccc(Cn2ccc(C)c(NC(=O)[C@H](Cc3ccc(C(C)(C)C(=O)O)cc3)NC(=O)C(C)(C)c3ccc4ccccc4c3)c2=O)cc1	10.1		21	9.4		8.7		
COc1ccc(Cn2ccc(C)c(NC(=O)C(Cc3ccc(C(C)(C)C(=O)O)cc3)NC(=O)Cc3ccc4ccccc4c3)c2=O)cc1 (racemic)	30.5	0.28	0.6					
COc1ccc(Cn2ccc(C)c(NC(=O)[C@@H](Cc3ccc(C(C)(C)C(=O)O)cc3)NC(=O)C(C)(C)c3ccc4ccccc4c3)c2=O)cc1			16		11.3	16.6	57	29
COc1ccc(CNC(=O)[C@H](CCC(=O)O)NC(=O)[C@H](Cc2ccc(CC(=O)O)cc2)NC(=O)Cc2cccc3ccccc23)cc1	> 100		0.3					
COc1ccc(Cn2ccc(C)c(NC(=O)C(Cc3ccc(CC(=O)O)cc3)NC(C)=O)c2=O)cc1 (centres undefined)		7	0.4					
